{
  "source": "ChEMBL document CHEMBL3734686",
  "about": "“Synthesis, Photophysical Properties, and Biological Evaluation of trans-Bisthioglycosylated Tetrakis(fluorophenyl)chlorin for Photodynamic Therapy” (J Med Chem, 2015)",
  "key": {"Liver": {"tested_on": "Liver", "test": "Drug uptake in BALB/c mouse liver implanted with mouse 4T1 cells assessed per gram of tissue at 0.18 mg/kg, ip after 48 hrs by HPLC-based fluorescence analysis", "format": "ADME, organism-based", "details": "in vivo", "in_short": "(§1)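 Female BALB/c mice bearing 4T1 thigh tumours received an i.p. dose in ethanol/PEG400/H2O (2/3/5) with 0.1% DMSO, or in saline, and were kept dark until killed. Tissues were weighed (100 mg), homogenised in CH3OH/DMSO/H2O (32/8/1) and centrifuged twice at 2300×g at 4°C. Supernatants were analysed by HPLC with fluorescence detection (λex 404/λem 654 nm or λex 400/λem 666 nm). n = 3 per time point.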"}, "Urinary bladder [1]": {"tested_on": "Urinary bladder", "test": "Drug uptake in BALB/c mouse bladder implanted with mouse 4T1 cells assessed per gram of tissue at 0.18 mg/kg, ip after 24 hrs by HPLC-based fluorescence analysis", "format": "ADME, organism-based", "details": "in vivo", "in_short": "as §1"}, "Spleen [2]": {"tested_on": "Spleen", "test": "Drug uptake in BALB/c mouse spleen implanted with mouse 4T1 cells assessed per gram of tissue at 0.18 mg/kg, ip after 24 hrs by HPLC-based fluorescence analysis", "format": "ADME, organism-based", "details": "in vivo", "in_short": "(§2)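 Female BALB/c mice with 4T1 cells (1 × 10^6 in HBSS) implanted in left rear thigh; single i.p. dose, 7 in ethanol/PEG400/H2O (2/3/5) with 0.1% DMSO, mono-L-aspartyl chlorin e6 in saline; kept dark until sacrifice. Tissues washed, frozen, homogenized in CH3OH/DMSO/H2O (32/8/1), centrifuged 2300×g; supernatant analysed by HPLC with fluorescence detection; three animals per time point.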"}, "T98G": {"tested_on": "T98G", "test": "Photocytotoxicity against human T98G cells assessed as cell survival preincubated for 24 hrs followed by irradiation at 16 J/cm2 measured at 24 hrs by WST-8 assay", "format": "functional, cell-based", "details": "light or radiation study", "in_short": "(§3)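 Cells (5 × 10^3/well) in DMEM with 10% FCS, 24 h at 37°C, 5% CO2; photosensitizer 1–50000 nM (1% DMSO final) for 24 h, washed, fresh medium. Irradiated with 100-W halogen lamp through λ>500 nm or λ>600 nm cutoff filter to 16 J·cm−2; WST-8 absorbance at 450 nm 24 h later, survival normalized to no-drug wells.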"}, "[3]": {"test": "Drug uptake in BALB/c mouse large intestine implanted with mouse 4T1 cells assessed per gram of tissue at 0.18 mg/kg, ip after 6 hrs by HPLC-based fluorescence analysis", "format": "ADME, organism-based", "details": "in vivo", "in_short": "as §1"}, "Lung": {"tested_on": "Lung", "test": "Drug uptake in BALB/c mouse lung implanted with mouse 4T1 cells assessed per gram of tissue at 0.18 mg/kg, ip after 12 hrs by HPLC-based fluorescence analysis", "format": "ADME, organism-based", "details": "in vivo", "in_short": "as §1"}, "Stomach [4]": {"tested_on": "Stomach", "test": "Drug uptake in BALB/c mouse stomach implanted with mouse 4T1 cells assessed per gram of tissue at 0.18 mg/kg, ip after 6 hrs by HPLC-based fluorescence analysis", "format": "ADME, organism-based", "details": "in vivo", "in_short": "as §2"}, "Muscle tissue [5]": {"tested_on": "Muscle tissue", "test": "Drug uptake in BALB/c mouse muscle implanted with mouse 4T1 cells assessed per gram of tissue at 0.18 mg/kg, ip after 12 hrs by HPLC-based fluorescence analysis", "format": "ADME, organism-based", "details": "in vivo", "in_short": "as §1"}, "Stomach [6]": {"tested_on": "Stomach", "test": "Drug uptake in BALB/c mouse stomach implanted with mouse 4T1 cells assessed per gram of tissue at 0.18 mg/kg, ip after 48 hrs by HPLC-based fluorescence analysis", "format": "ADME, organism-based", "details": "in vivo", "in_short": "as §2"}, "[7]": {"test": "Induction of reactive oxygen generation assessed as quantum yield of hydrogen peroxide generation in O2 saturated PBS containing 1% DMSO under photoirradiation by spectrometry relative to control hematoporphyrin", "format": "physicochemical", "details": "buffer", "in_short": "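Photosensitizer (1.00 µM) with HPF (2.00 µM) in PBS containing 1% DMSO, oxygenated 1 min, irradiated with 100-W halogen lamp through λ>500 nm cutoff filter at 37°C; hematoporphyrin as reference.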"}, "Stomach [8]": {"tested_on": "Stomach", "test": "Drug uptake in BALB/c mouse stomach implanted with mouse 4T1 cells assessed per gram of tissue at 0.18 mg/kg, ip after 72 hrs by HPLC-based fluorescence analysis", "format": "ADME, organism-based", "details": "in vivo", "in_short": "as §2"}, "Spleen [9]": {"tested_on": "Spleen", "test": "Drug uptake in BALB/c mouse spleen implanted with mouse 4T1 cells assessed per gram of tissue at 0.18 mg/kg, ip after 72 hrs by HPLC-based fluorescence analysis", "format": "ADME, organism-based", "details": "in vivo", "in_short": "as §2"}, "Zone of skin": {"tested_on": "Zone of skin", "test": "Drug uptake in BALB/c mouse skin implanted with mouse 4T1 cells assessed per gram of tissue at 0.18 mg/kg, ip after 6 hrs by HPLC-based fluorescence analysis", "format": "ADME, organism-based", "details": "in vivo", "in_short": "as §2"}, "Spleen [10]": {"tested_on": "Spleen", "test": "Drug uptake in BALB/c mouse spleen implanted with mouse 4T1 cells assessed per gram of tissue at 0.18 mg/kg, ip after 12 hrs by HPLC-based fluorescence analysis", "format": "ADME, organism-based", "details": "in vivo", "in_short": "as §2"}, "Heart": {"tested_on": "Heart", "test": "Drug uptake in BALB/c mouse heart implanted with mouse 4T1 cells assessed per gram of tissue at 0.18 mg/kg, ip after 12 hrs by HPLC-based fluorescence analysis", "format": "ADME, organism-based", "details": "in vivo", "in_short": "as §1"}, "Muscle tissue [11]": {"tested_on": "Muscle tissue", "test": "Drug uptake in BALB/c mouse muscle implanted with mouse 4T1 cells assessed per gram of tissue at 0.18 mg/kg, ip after 24 hrs by HPLC-based fluorescence analysis", "format": "ADME, organism-based", "details": "in vivo", "in_short": "as §1"}, "Spleen [12]": {"tested_on": "Spleen", "test": "Drug uptake in BALB/c mouse spleen implanted with mouse 4T1 cells assessed per gram of tissue at 0.18 mg/kg, ip after 6 hrs by HPLC-based fluorescence analysis", "format": "ADME, organism-based", "details": "in vivo", "in_short": "as §2"}, "[13]": {"test": "Drug uptake in BALB/c mouse small intestine implanted with mouse 4T1 cells assessed per gram of tissue at 0.18 mg/kg, ip after 72 hrs by HPLC-based fluorescence analysis", "format": "ADME, organism-based", "details": "in vivo", "in_short": "as §2"}, "4T1 [14]": {"tested_on": "4T1", "test": "Drug uptake in mouse 4T1 cells implanted in BALB/c mouse assessed per gram of tissue at 0.18 mg/kg, ip after 72 hrs by HPLC-based fluorescence analysis", "format": "ADME, organism-based", "details": "in vivo", "in_short": "as §2"}, "[15]": {"test": "Drug uptake in mitochondria of human Hela cells at 0.5 uM preincubated for 24 hrs followed by MitoTracker Green FM addition for 30 mins by CSLM analysis", "format": "ADME", "details": "0.5 h", "in_short": "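HeLa cells (1 × 10^4) plated 24 h, incubated 24 h with 0.5 µM final photosensitizer (1% DMSO), washed, stained 30 min with 250 nM MitoTracker Green FM in HBSS at 37°C, fixed in 4% paraformaldehyde. Confocal imaging: red λex 488/λem 650 nm; green λex 488/λem 505–530 nm.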"}, "[16]": {"test": "Photocytotoxicity against human U87 cells assessed as cell survival preincubated for 24 hrs followed by irradiation at 16 J/cm2 measured at 24 hrs by WST-8 assay", "format": "functional, cell-based, U-87MG ATCC", "details": "U-87 MG, light or radiation study", "in_short": "as §3"}, "Urinary bladder [17]": {"tested_on": "Urinary bladder", "test": "Drug uptake in BALB/c mouse bladder implanted with mouse 4T1 cells assessed per gram of tissue at 0.18 mg/kg, ip after 6 hrs by HPLC-based fluorescence analysis", "format": "ADME, organism-based", "details": "in vivo", "in_short": "as §1"}, "4T1 [18]": {"tested_on": "4T1", "test": "Potency index, ratio of compound antitumor activity to mono-L-aspartyl chlorin e6 antitumor activity against mouse 4T1 cells implanted in ip dosed BALB/c mouse", "format": "functional"}, "HeLa": {"tested_on": "HeLa", "test": "Drug uptake in human HeLa cells at 0.1 uM after 24 hrs by spectrophotometrical analysis", "format": "ADME, cell-based", "in_short": "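HeLa cells (2.5 × 10^6/well) in DMEM with 10% FCS, preincubated 24 h at 37°C; photosensitizer added to 0.1 µM final (1% DMSO) for 24 h, two wells each. Cells washed twice with PBS, lysed in DMSO, Soret-band absorbance read against DMSO calibration; mean of three replicate experiments.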"}, "Plasma": {"tested_on": "Plasma", "test": "Drug uptake in BALB/c mouse plasma implanted with mouse 4T1 cells at 0.045 mg/kg, ip after 1 to 24 hrs by HPLC analysis", "format": "ADME, organism-based", "details": "in vivo"}},
  "note": "pEC50: −log10 of the molar value.",
  "data": [
    {"molecule": "CN1CC2C3=N/C(=C(/c4c(F)c(F)c(S[C@@H]5O[C@H](CO)[C@@H](O)[C@H](O)[C@H]5O)c(F)c4F)C4=N/C(=C(/c5c(F)c(F)c(F)c(F)c5F)c5ccc([nH]5)/C(c5c(F)c(F)c(S[C@@H]6O[C@H](CO)[C@@H](O)[C@H](O)[C@H]6O)c(F)c5F)=C5/C=CC(=N5)C3c3c(F)c(F)c(F)c(F)c3F)C=C4)C2C1", "note": "(stereo not given in full)", "values": [
      {"measurement": "Drug uptake", "setting": "Liver", "value": 9, "unit": "ng"},
      {"measurement": "Drug uptake", "setting": "Urinary bladder [1]", "value": 77, "unit": "ng"},
      {"measurement": "Drug uptake", "setting": "Spleen [2]", "value": 58, "unit": "ng"},
      {"measurement": "pEC50", "setting": "T98G", "value": 9.30},
      {"measurement": "Drug uptake", "setting": "[3]", "value": 80, "unit": "ng"},
      {"measurement": "Drug uptake", "setting": "Lung", "value": 30, "unit": "ng"},
      {"measurement": "Drug uptake", "setting": "Stomach [4]", "value": 48, "unit": "ng/g"},
      {"measurement": "Drug uptake", "setting": "Muscle tissue [5]", "value": 4, "unit": "ng"},
      {"measurement": "Drug uptake", "setting": "Stomach [6]", "value": 6, "unit": "ng"},
      {"measurement": "Ratio", "setting": "[7]", "value": 0.18},
      {"measurement": "Drug uptake", "setting": "Stomach [8]", "value": 7, "unit": "ng"},
      {"measurement": "Drug uptake", "setting": "Spleen [9]", "value": 8, "unit": "ng"},
      {"measurement": "Drug uptake", "setting": "Zone of skin", "value": 5, "unit": "ng"},
      {"measurement": "Drug uptake", "setting": "Spleen [10]", "value": 55, "unit": "ng"},
      {"measurement": "Drug uptake", "setting": "Heart", "value": 6, "unit": "ng/g"},
      {"measurement": "Drug uptake", "setting": "Muscle tissue [11]", "value": 1.2, "unit": "ng"},
      {"measurement": "Drug uptake", "setting": "Spleen [12]", "value": 90, "unit": "ng/g"},
      {"measurement": "Drug uptake", "setting": "[13]", "value": 9.8, "unit": "ng/g"},
      {"measurement": "Drug uptake", "setting": "4T1 [14]", "value": 1.8, "unit": "ng/g"},
      {"measurement": "Drug uptake", "setting": "[15]", "value": "Active"},
      {"measurement": "pEC50", "setting": "[16]", "value": 10.00},
      {"measurement": "Drug uptake", "setting": "Urinary bladder [17]", "value": 90, "unit": "ng/g"},
      {"measurement": "Ratio", "setting": "4T1 [18]", "value": 250},
      {"measurement": "Drug uptake", "setting": "HeLa", "value": "Active"},
      {"measurement": "Drug uptake", "setting": "Plasma", "value": "Active"}
    ]}
  ]
}
